Reference: ChEMBL document CHEMBL1158372, “Design, synthesis, and biological evaluation of novel triazole derivatives as inhibitors of cytochrome P450 14alpha-demethylase” (2009)
In brackets after ≈: the same amount, converted by molar mass.

Key:
Format in all cases: functional
[1] = test system: Candida albicans; test: Antifungal activity against Candida albicans ATCC 76615 after 24 hrs by micro-broth dilution method; details: ATCC 76615, 24 h
Procedure, shortened: (§1)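 NCCLS (M27-A2) broth microdilution in 96-well format. Compounds in DMSO, serially diluted in growth medium, inoculated, incubated at 35 °C, and read at 24 h (C. albicans ATCC76615) or 72 h (Cry. neoformans ATCC32609). MIC80 is the first well with about 80% less growth than the drug-free well. Three independent runs per agent; the mean of replicates is reported.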

[2] = test system: Cryptococcus neoformans; test: Antifungal activity against Cryptococcus neoformans ATCC 32609 after 72 hrs by micro-broth dilution method; details: ATCC 32609, 72 h; procedure, shortened: as §1
[3] = test system: Candida parapsilosis; test: Antifungal activity against Candida parapsilosis by micro-broth dilution method; details: Lodderomyces parapsilosis
Procedure, shortened: (§2)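 Broth microdilution in 96-well plates following the NCCLS method. DMSO solutions of test agents were serially diluted in growth medium, inoculated, and incubated at 35 °C. MIC80 is the first well showing roughly 80% growth reduction versus the drug-free control. C. albicans ATCC76615 and Cry. neoformans ATCC32609 served as quality-control strains. Each test was done three times; the mean of replicates is reported.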

[4] = test system: Candida tropicalis; test: Antifungal activity against Candida tropicalis by micro-broth dilution method; procedure, shortened: as §2
[5] = test system: Trichophyton rubrum; test: Antifungal activity against Trichophyton rubrum by micro-broth dilution method; procedure, shortened: as §2
[6] = test system: Pichia kudriavzevii; test: Antifungal activity against Candida krusei by micro-broth dilution method; procedure, shortened: as §2
[7] = test system: Nannizzia gypsea; test: Antifungal activity against Microsporum gypseum by micro-broth dilution method; procedure, shortened: as §2
[8] = test system: Aspergillus fumigatus; test: Antifungal activity against Aspergillus fumigatus by micro-broth dilution method; procedure, shortened: as §2

## C[C@@H](c1ncncc1F)[C@](O)(Cn1cncn1)c1ccc(F)cc1F [VORICONAZOLE]
[1]
  MIC80: 0.0156 µg/mL (≈ 0.0447 µM)
[2]
  MIC80: 0.0156 µg/mL (≈ 0.0447 µM)
[3]
  MIC80: 0.0039 µg/mL (≈ 0.0112 µM)
[4]
  MIC80: 0.0039 µg/mL (≈ 0.0112 µM)
[5]
  MIC80: 0.0625 µg/mL (≈ 0.179 µM)
[6]
  MIC80: 0.0625 µg/mL (≈ 0.179 µM)
[7]
  MIC80: 0.0039 µg/mL (≈ 0.0112 µM)
[8]
  MIC80: 0.25 µg/mL (≈ 0.716 µM)

## C[C@@H]1[C@H](O)[C@@H](C)/C=C/C=C/C=C/C=C/C=C/C=C/C=C/[C@H](O[C@@H]2O[C@H](C)[C@@H](O)[C@H](N)[C@@H]2O)C[C@@H]2O[C@](O)(C[C@@H](O)C[C@@H](O)[C@H](O)CC[C@@H](O)C[C@@H](O)CC(=O)O[C@H]1C)C[C@H](O)[C@H]2C(=O)O [AMPHOTERICIN B]
[1]
  MIC80: 2 µg/mL (≈ 2.16 µM)
[2]
  MIC80: 2 µg/mL (≈ 2.16 µM)
[3]
  MIC80: 2 µg/mL (≈ 2.16 µM)
[4]
  MIC80: 2 µg/mL (≈ 2.16 µM)
[5]
  MIC80: 2 µg/mL (≈ 2.16 µM)
[6]
  MIC80: 2 µg/mL (≈ 2.16 µM)
[7]
  MIC80: 2 µg/mL (≈ 2.16 µM)
[8]
  MIC80: 64 µg/mL (≈ 69.3 µM)

## CC(=O)N1CCN(c2ccc(OCC3COC(Cn4ccnc4)(c4ccc(Cl)cc4Cl)O3)cc2)CC1 (stereo not drawn) [KETOCONAZOLE]
[1]
  MIC80: 0.0156 µg/mL (≈ 0.0294 µM)
[2]
  MIC80: 0.0625 µg/mL (≈ 0.118 µM)
[3]
  MIC80: 0.0625 µg/mL (≈ 0.118 µM)
[4]
  MIC80: 0.0625 µg/mL (≈ 0.118 µM)
[5]
  MIC80: 0.0625 µg/mL (≈ 0.118 µM)
[6]
  MIC80: 0.25 µg/mL (≈ 0.47 µM)
[7]
  MIC80: 0.0156 µg/mL (≈ 0.0294 µM)
[8]
  MIC80: 1 µg/mL (≈ 1.88 µM)

## C=CCN(Cc1cccc(Cl)c1)CC(O)(Cn1cncn1)c1ccc(F)cc1F (stereo not drawn)
[1]
  MIC80: 0.0156 µg/mL (≈ 0.0372 µM)
[2]
  MIC80: 0.25 µg/mL (≈ 0.597 µM)
[3]
  MIC80: 0.25 µg/mL (≈ 0.597 µM)
[4]
  MIC80: 0.0625 µg/mL (≈ 0.149 µM)
[5]
  MIC80: 1 µg/mL (≈ 2.39 µM)
[6]
  MIC80: 0.0625 µg/mL (≈ 0.149 µM)
[7]
  MIC80: 0.0625 µg/mL (≈ 0.149 µM)
[8]
  MIC80: > 64 µg/mL

## OC(Cn1cncn1)(Cn1cncn1)c1ccc(F)cc1F [FLUCONAZOLE]
[1]
  MIC80: 0.5 µg/mL (≈ 1.63 µM)
[2]
  MIC80: 1 µg/mL (≈ 3.27 µM)
[3]
  MIC80: 1 µg/mL (≈ 3.27 µM)
[4]
  MIC80: 1 µg/mL (≈ 3.27 µM)
[5]
  MIC80: 4 µg/mL (≈ 13.1 µM)
[6]
  MIC80: 4 µg/mL (≈ 13.1 µM)
[7]
  MIC80: 0.25 µg/mL (≈ 0.816 µM)
[8]
  MIC80: > 64 µg/mL

## C=CCN(Cc1ccc(C(=O)Oc2ccccc2)cc1)CC(O)(Cn1cncn1)c1ccc(F)cc1F (stereo not drawn)
[1]
  MIC80: 1 µg/mL (≈ 1.98 µM)
[2]
  MIC80: 1 µg/mL (≈ 1.98 µM)
[3]
  MIC80: 1 µg/mL (≈ 1.98 µM)
[4]
  MIC80: 1 µg/mL (≈ 1.98 µM)
[5]
  MIC80: 16 µg/mL (≈ 31.7 µM)
[6]
  MIC80: 1 µg/mL (≈ 1.98 µM)
[7]
  MIC80: 1 µg/mL (≈ 1.98 µM)
[8]
  MIC80: > 64 µg/mL

## C=CCN(Cc1ccccc1F)CC(O)(Cn1cncn1)c1ccc(F)cc1F (stereo not drawn)
[1]
  MIC80: 0.0039 µg/mL (≈ 0.00969 µM)
[2]
  MIC80: 0.0625 µg/mL (≈ 0.155 µM)
[3]
  MIC80: 0.0156 µg/mL (≈ 0.0388 µM)
[4]
  MIC80: 0.0625 µg/mL (≈ 0.155 µM)
[5]
  MIC80: 0.25 µg/mL (≈ 0.621 µM)
[6]
  MIC80: 0.0156 µg/mL (≈ 0.0388 µM)
[7]
  MIC80: 0.0039 µg/mL (≈ 0.00969 µM)
[8]
  MIC80: > 64 µg/mL

## C=CCN(Cc1ccc(C(=O)Oc2ccc(C(=O)OCCC)cc2)cc1)CC(O)(Cn1cncn1)c1ccc(F)cc1F (stereo not drawn)
[1]
  MIC80: 1 µg/mL (≈ 1.69 µM)
[2]
  MIC80: 4 µg/mL (≈ 6.77 µM)
[3]
  MIC80: 0.25 µg/mL (≈ 0.423 µM)
[4]
  MIC80: 0.25 µg/mL (≈ 0.423 µM)
[5]
  MIC80: 1 µg/mL (≈ 1.69 µM)
[6]
  MIC80: 4 µg/mL (≈ 6.77 µM)
[7]
  MIC80: 1 µg/mL (≈ 1.69 µM)
[8]
  MIC80: > 64 µg/mL

## C=CCN(Cc1ccc(C(=O)OCCCC)cc1)CC(O)(Cn1cncn1)c1ccc(F)cc1F (stereo not drawn)
[1]
  MIC80: 0.25 µg/mL (≈ 0.516 µM)
[2]
  MIC80: 1 µg/mL (≈ 2.06 µM)
[3]
  MIC80: 1 µg/mL (≈ 2.06 µM)
[4]
  MIC80: 1 µg/mL (≈ 2.06 µM)
[5]
  MIC80: 1 µg/mL (≈ 2.06 µM)
[6]
  MIC80: 1 µg/mL (≈ 2.06 µM)
[7]
  MIC80: 1 µg/mL (≈ 2.06 µM)
[8]
  MIC80: > 64 µg/mL

## C=CCN(Cc1ccc(C(=O)OC)cc1)CC(O)(Cn1cncn1)c1ccc(F)cc1F (stereo not drawn)
[1]
  MIC80: 0.0625 µg/mL (≈ 0.141 µM)
[2]
  MIC80: 0.25 µg/mL (≈ 0.565 µM)
[3]
  MIC80: 0.25 µg/mL (≈ 0.565 µM)
[4]
  MIC80: 0.0625 µg/mL (≈ 0.141 µM)
[5]
  MIC80: 0.25 µg/mL (≈ 0.565 µM)
[6]
  MIC80: 0.0625 µg/mL (≈ 0.141 µM)
[7]
  MIC80: 0.0156 µg/mL (≈ 0.0353 µM)
[8]
  MIC80: > 64 µg/mL

## C=CCN(Cc1ccc(C(=O)Oc2cccc([N+](=O)[O-])c2)cc1)CC(O)(Cn1cncn1)c1ccc(F)cc1F (stereo not drawn)
[1]
  MIC80: 0.25 µg/mL (≈ 0.455 µM)
[2]
  MIC80: 1 µg/mL (≈ 1.82 µM)
[3]
  MIC80: 0.25 µg/mL (≈ 0.455 µM)
[4]
  MIC80: 0.0625 µg/mL (≈ 0.114 µM)
[5]
  MIC80: 4 µg/mL (≈ 7.28 µM)
[6]
  MIC80: 4 µg/mL (≈ 7.28 µM)
[7]
  MIC80: 1 µg/mL (≈ 1.82 µM)
[8]
  MIC80: > 64 µg/mL

## C=CCN(Cc1ccccc1)CC(O)(Cn1cncn1)c1ccc(F)cc1F (stereo not drawn)
[1]
  MIC80: 0.0039 µg/mL (≈ 0.0101 µM)
[2]
  MIC80: 0.0625 µg/mL (≈ 0.163 µM)
[3]
  MIC80: 0.0625 µg/mL (≈ 0.163 µM)
[4]
  MIC80: 0.0625 µg/mL (≈ 0.163 µM)
[5]
  MIC80: 0.25 µg/mL (≈ 0.65 µM)
[6]
  MIC80: 0.0625 µg/mL (≈ 0.163 µM)
[7]
  MIC80: 0.0039 µg/mL (≈ 0.0101 µM)
[8]
  MIC80: > 64 µg/mL

## C=CCN(Cc1ccc(C(=O)Oc2ccc([N+](=O)[O-])cc2)cc1)CC(O)(Cn1cncn1)c1ccc(F)cc1F (stereo not drawn)
[1]
  MIC80: 0.25 µg/mL (≈ 0.455 µM)
[2]
  MIC80: 1 µg/mL (≈ 1.82 µM)
[3]
  MIC80: 1 µg/mL (≈ 1.82 µM)
[4]
  MIC80: 1 µg/mL (≈ 1.82 µM)
[5]
  MIC80: 4 µg/mL (≈ 7.28 µM)
[6]
  MIC80: 1 µg/mL (≈ 1.82 µM)
[7]
  MIC80: 0.25 µg/mL (≈ 0.455 µM)
[8]
  MIC80: > 64 µg/mL

## C=CCN(Cc1ccc(CC)cc1)CC(O)(Cn1cncn1)c1ccc(F)cc1F (stereo not drawn)
[1]
  MIC80: 0.25 µg/mL (≈ 0.606 µM)
[2]
  MIC80: 0.25 µg/mL (≈ 0.606 µM)
[3]
  MIC80: 1 µg/mL (≈ 2.42 µM)
[4]
  MIC80: 0.0156 µg/mL (≈ 0.0378 µM)
[5]
  MIC80: 1 µg/mL (≈ 2.42 µM)
[6]
  MIC80: 0.25 µg/mL (≈ 0.606 µM)
[7]
  MIC80: 0.0625 µg/mL (≈ 0.152 µM)
[8]
  MIC80: > 64 µg/mL

## C=CCN(Cc1ccc(C(=O)OCC)cc1)CC(O)(Cn1cncn1)c1ccc(F)cc1F (stereo not drawn)
[1]
  MIC80: 0.0039 µg/mL (≈ 0.00854 µM)
[2]
  MIC80: 1 µg/mL (≈ 2.19 µM)
[3]
  MIC80: 1 µg/mL (≈ 2.19 µM)
[4]
  MIC80: 0.25 µg/mL (≈ 0.548 µM)
[5]
  MIC80: 0.25 µg/mL (≈ 0.548 µM)
[6]
  MIC80: 0.0625 µg/mL (≈ 0.137 µM)
[7]
  MIC80: 0.25 µg/mL (≈ 0.548 µM)
[8]
  MIC80: > 64 µg/mL

## CN(C/C=C/C#CC(C)(C)C)Cc1cccc2ccccc12 [TERBINAFINE]
[1]
  MIC80: 4 µg/mL (≈ 13.7 µM)
[2]
  MIC80: 1 µg/mL (≈ 3.43 µM)
[3]
  MIC80: 0.25 µg/mL (≈ 0.858 µM)
[4]
  MIC80: 0.0625 µg/mL (≈ 0.214 µM)
[5]
  MIC80: 0.0625 µg/mL (≈ 0.214 µM)
[6]
  MIC80: 16 µg/mL (≈ 54.9 µM)
[7]
  MIC80: 4 µg/mL (≈ 13.7 µM)
[8]
  MIC80: 0.0625 µg/mL (≈ 0.214 µM)
